Experimental data from ChEMBL document CHEMBL1133473, “Synthesis and antiviral activity of 4-benzyl pyridinone derivatives as potent and selective non-nucleoside human immunodeficiency virus type 1 reverse transcriptase inhibitors” (J Med Chem, 2000).
Values joined by “and” are separate entries in the source; they are usually repeats but may differ in a detail not shown here. Equal values may be shown once.

Experiments:
MT4 [1] = test: Cytotoxicity against MT-4 cells infected with HIV-1 IIIB strain; format: functional; settings: Homo sapiens
[2] = Cytotoxicity against PBMC cells infected with HIV-2 D 194; format: functional; settings: Human immunodeficiency virus 2, PBMC
[3] = test system: Human immunodeficiency virus 1; test: Inhibitory concentration against HIV-1 Bal/Mono; format: functional, organism-based
In short: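 Macrophage-tropic HIV-1 Bal in monocyte-derived macrophages kept serum-free in AIM V medium with 100 U/mL GM-CSF. Virus output measured as supernatant particle-associated RT activity.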

[4] = test system: Human immunodeficiency virus 1; test: Inhibitory concentration against HIV-1 AZTres.; format: functional, organism-based
In short: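 AZT-resistant HIV-1 isolate A018 G910-6 tested in cell culture; virus production measured as RT activity of particles released into the culture supernatant.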

[5] = test system: Human immunodeficiency virus 1; test: Tested for inhibitory concentration on HIV-I nevirapine resistant strain.; format: functional, organism-based
In short: (§1)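 CEM-SS lymphocytic cells infected with 100 TCID50 of HIV-1 LAI, or of the nevirapine-resistant N119 strain carrying an RT codon 181 mutation. Virus adsorbed 30 min, unbound virus removed by two washes, then cells cultured 5 days with serial compound dilutions. Read-out: RT activity of particles released into the supernatant. IC50 from a computer median effect plot of dose-effect data.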

[6] = test system: Human immunodeficiency virus 1; test: Selectivity index is the ratio of CC50 to IC50; format: functional
MT4 [7] = test: Cytotoxicity against MT-4 cells infected with HIV-1 AZTres; format: functional; settings: Homo sapiens
[8] = Cytotoxicity against PBMC cells infected with HIV-1 IIIB strain; format: functional; settings: Human immunodeficiency virus 1, PBMC
[9] = test system: Human immunodeficiency virus 1; test: Inhibitory concentration against HIV-1 IIIB strain; format: functional, organism-based
In short: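 MT4 cells infected with HIV-1 IIIB; antiviral effect read as protection from virus-induced cytopathogenicity by MTT. Compounds taken from DMSO stock, diluted in culture medium.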

[10] = test system: Human immunodeficiency virus 1; test: Tested for cytotoxic concentration on HIV-I nevirapine resistant strain.; format: functional
In short: (§2)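 CEM-SS cells, uninfected, cultured 5 days with compound. Compounds were taken from a DMSO solution at 10^-2 M (10^-3 M or lower if insoluble), diluted 1:100 in medium, then serially diluted in medium.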

CEM-SS [11] = test: Tested for inhibitory concentration on HIV-I Lai wild type in CEM-SS cell line; format: functional, cell-based; settings: Homo sapiens; in short: as §1
[12] = test system: Human immunodeficiency virus 1; test: Selectivity index is the ratio of CC50 to IC50 against HIV-1 nevirapine resistant strain; format: functional
CEM-SS [13] = test: Tested for cytotoxic concentration on HIV-I Lai wild type in CEM-SS cell line; format: functional; settings: Homo sapiens; in short: as §2
[14] = Cytotoxicity against Macrophages infected with HIV-1 Bal/Mono; format: functional; settings: Human immunodeficiency virus 1
[15] = molecular target: Human immunodeficiency virus type 1 reverse transcriptase (Human immunodeficiency virus 1, UniProt Q72547); test: Tested for inhibitory concentration on HIV-1 Reverse transcriptase in the presence of poly(c)-oligo-(dG)
In short: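 Recombinant HIV-1 RT purified from yeast, 20-50 nM. Reaction at 37 °C for 10 min in 50 mM Tris-HCl pH 8.0, 5 mM MgCl2, 4 mM DTT, 80 mM KCl, BSA, 0.48 A260 units/mL poly(C)-oligo(dG) (5:1), 2 µM dGTP plus [3H]dGTP. Stopped with cold 10% TCA plus 0.1 M pyrophosphate; precipitates filtered, scintillation counted. Compounds dissolved in DMSO.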

[16] = Inhibitory concentration against HIV-2 D 194; format: functional
In short: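 Cell-based antiviral assay against this HIV-2 isolate. Compounds were dissolved in DMSO as 10^-2 M stocks, or 10^-3 M or lower when insoluble, diluted 1% in culture medium, then serially diluted in medium. Virus production was read as reverse transcriptase activity of particles released into the culture supernatant. IC50 was taken from a median-effect plot of the dose-effect data.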

Compound `CCc1c(C)[nH]c(=O)c(N(C)C)c1Cc1cc(C)cc(C)c1` has a CC50 (MT4 [1]) of over 1000 nM, a CC50 [2] of over 1000 nM and an IC50 [3] of 0.004 nM. The IC50 [4] was 0.2 nM, the IC50 [5] was 40 nM and the SI [6] was over 5000. For the same compound, the CC50 (MT4 [7]) was over 1000 nM, the CC50 [8] was over 1000 nM and the IC50 [9] was 2.4 nM and 0.58 nM. It also gave a CC50 [10] of over 1000 nM, an IC50 (CEM-SS [11]) of 0.2 nM and an SI [12] of over 25. For the same compound, the CC50 (CEM-SS [13]) was over 1000 nM, the CC50 [14] was over 1000 nM and the IC50 [15] was 20 nM. For the same compound, the IC50 [16] was over 1000 nM.
In the case of `CCOC(=O)Nc1c(O)ncc(C)c1Sc1cc(C)cc(C)c1`, the SI [6] is reported as over 13 and the IC50 (CEM-SS [11]) is reported as 7500 nM.
`CCC(=O)Nc1c(O)ncc(C)c1Sc1cc(C)cc(C)c1` gave an SI [6] of over 2 and an IC50 (CEM-SS [11]) of 41400 nM.
For `Cc1c(Sc2ccccc2)n(COCc2ccccc2)c(=O)[nH]c1=O`, the IC50 [15] was 300 nM.
`CCc1c(C)[nH]c(=O)c(NC=O)c1Cc1cc(C)cc(C)c1` showed a CC50 (MT4 [1]) of over 10000 nM, a CC50 [2] of over 10000 nM and an IC50 [3] of 21 nM. It also gave an IC50 [4] of 71 nM, an IC50 [5] of 2900 nM and an SI [6] of over 3333. The CC50 (MT4 [7]) was over 10000 nM, the CC50 [8] was over 10000 nM and the CC50 [10] was over 10000 nM. The IC50 (CEM-SS [11]) was 3 nM, the SI [12] was over 3 and the CC50 (CEM-SS [13]) was over 10000 nM. The CC50 [14] was over 10000 nM, the IC50 [15] was 200 nM and the IC50 [16] was over 10000 nM.
For `CCc1c(C)nc(O)c(NC(=O)CNC(=O)OC(C)(C)C)c1Cc1cc(C)cc(C)c1`, the SI [6] was 12, the IC50 (CEM-SS [11]) was 6700 nM and the CC50 (CEM-SS [13]) was 86000 nM.
In the case of `CCc1c(C)nc(OC)c(NC(C)=O)c1C(C)(OC(C)=O)c1cc(C)cc(C)c1` (stereo not drawn), the SI [6] is reported as over 4, the IC50 (CEM-SS [11]) is reported as 2500 nM and the CC50 (CEM-SS [13]) is reported as over 10000 nM.
For `CCc1cc(NCc2cc(C)c(C)cc2OC)c(O)nc1C`, the IC50 (CEM-SS [11]) was 8 nM.
With `CCc1c(C)nc(OC)c(NC(=O)C(C)(C)C)c1Cc1cc(C)cc(C)c1` the IC50 (CEM-SS [11]) was over 100000 nM and the CC50 (CEM-SS [13]) was over 100000 nM.
In the case of `CCc1c(C)nc(O)c([N+](=O)[O-])c1Sc1cc(C)cc(C)c1`, the IC50 [5] is reported as 260 nM.
Compound `CCc1c(C)nc(OC)c(NC(=O)C(C)(C)C)c1C(O)c1cc(C)cc(C)c1` (stereo not drawn) has an IC50 (CEM-SS [11]) of over 1000 nM and a CC50 (CEM-SS [13]) of over 1000 nM.
For `Cc1cn([C@H]2C[C@H](N=[N+]=[N-])[C@@H](CO)O2)c(=O)[nH]c1=O` [ZIDOVUDINE], the SI [6] was over 33333 and the IC50 (CEM-SS [11]) was 3 nM.
For `CCc1cc(NC(=O)C(C)(C)C)c(OC)nc1C`, the IC50 (CEM-SS [11]) was over 100000 nM and the CC50 (CEM-SS [13]) was over 100000 nM.
Work on `CCc1c(C)nc(O)c(N)c1C(O)c1cc(C)cc(C)c1` (stereo not drawn) yielded a CC50 (MT4 [1]) of 10000 nM, a CC50 [2] of over 10000 nM and an IC50 [3] of 180 nM. The IC50 [4] was 420 nM, the IC50 [5] was 4500 nM and the SI [6] was over 10. The CC50 (MT4 [7]) was over 10000 nM, the CC50 [8] was over 10000 nM and the IC50 [9] was 3400 nM and 690 nM. For the same compound, the CC50 [10] was over 10000 nM, the IC50 (CEM-SS [11]) was 1000 nM and the SI [12] was over 2. The CC50 (CEM-SS [13]) was over 10000 nM, the CC50 [14] was over 10000 nM and the IC50 [16] was over 10000 nM.
For `CCc1c(C)nc(OC)c2c1C(c1cc(C)cc(C)c1)OC(O)(C(C)(C)C)N2` (stereo not drawn), the SI [6] was over 2, the IC50 (CEM-SS [11]) was 4200 nM and the CC50 (CEM-SS [13]) was over 10000 nM.
For `CCOC(=O)Nc1c(O)nc(C)c(CC)c1Cc1cc(C)cc(C)c1`, the SI [6] was over 21, the IC50 (CEM-SS [11]) was 460 nM and the CC50 (CEM-SS [13]) was over 10000 nM.
`CCc1c(C)nc(OC)c(NC(=O)C(C)(C)C)c1Cc1ccccc1` gave an IC50 (CEM-SS [11]) of over 1000 nM and a CC50 (CEM-SS [13]) of over 1000 nM.
With `CCOCn1c(Cc2cc(C)cc(C)c2)c(C(C)C)c(=O)[nH]c1=O` the SI [6] was 72000, the IC50 (CEM-SS [11]) was 0.6 nM and the CC50 (CEM-SS [13]) was 43000 nM.
